Format in all cases: ADME
Data set [1] is described as follows: Acid base constant value for N1 atom. The settings on record: read-out: pKa1. The method in brief:
(§1)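 Potentiometric titration: the polyamine hydrochloride salt was first converted to the free amine by adding base, then titrated in 0.1 N KCl. Each nitrogen's pKa was estimated by a nonlinear least-squares computer fit of the titration curve. Fractions of the protonated species were then simulated from the measured pKa values.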

Data set [2] can be described thus: Acid base constant value for N2 atom. The note with it: read-out: pKa2. In short, it runs like this:
as §1

A short description of data set [3]: Acid base constant value for N4 atom. The note with it: read-out: pKa4. The method in brief:
as §1

Data set [4] is described as follows: Acid base constant value for N3 atom. The note with it: read-out: pKa3. The method in brief: as §1

On to `C(CCNC1CCNCC1)CNC1CCNCC1`, for which the pKa was 11.4 in data set [1], 10.7 in data set [2], 7.6 in data set [3] and 9.02 in data set [4].

As to `C(CNC1CCNCC1)CNC1CCNCC1`, the pKa is 11.2 in data set [1], 10.7 in data set [2], 7.14 in data set [3] and 8.88 in data set [4].

`C(CCNCCC1CCNCC1)CNCCC1CCNCC1`: the pKa in data set [1] is 10.9; in data set [2] it was 10.8; in data set [3], 9.1; in data set [4], 10.

With `c1cc(NCCCNc2ccncc2)ccn1`, the pKa in data set [1] was 9.55; in data set [2] it was 9.14; in data set [3], < 2; in data set [4], < 2.

As to `NCCCCNCCCCNCCCCN`, the pKa in data set [1] was 11.2; in data set [2] it was 10.4; in data set [3] it was 8.72; in data set [4] it was 9.57.

For `CCNCCCNCCCNCCCNCC` [BIS(ETHYL)NORSPERMINE], the pKa stood at 10.8 in data set [1], 9.91 in data set [2], 7.68 in data set [3] and 8.51 in data set [4].

`CCNCCCNCCCCNCCCNCC` [BIS(ETHYL)SPERMINE]: the pKa in data set [1] was found to be 11.2; in data set [2] it was 10.8; in data set [3], 8.25; in data set [4] it was 9.42.

For the compound `CCNCCCCNCCCCNCCCCNCC` [DIETHYLHOMOSPERMINE], the pKa in data set [1] was 11.1; in data set [2], 10.8; in data set [3], 8.91; in data set [4], 9.73.

As to `NCCCNCCCNCCCN` [THERMINE], the pKa in data set [1] came to 10.6; in data set [2], 9.8; in data set [3], 7.51; in data set [4] it was 8.35.

For the origin of these results see ChEMBL document CHEMBL1129465, “Polyamine analogue regulation of NMDA MK-801 binding: a structure-activity study” (J Med Chem, 1996).
